# An excerpt weighted towards active compounds, which were near 5.1% of everything screened.
# STAT1 activator – activators of IFN-gamma induced STAT1 signaling; NIH 3T3 STAT1-luciferase reporter, luminescence; 100% = IFN-gamma alone, no compound; activation (% of control), % at 5.5 µM; 200,000 compounds, 2.6% hits;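 active = activation above the screen-wide mean activation plus 3 SD, cut at about 130% in these data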;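 note: raw ratio to IFN-gamma control signal so 100% means no change and 0% no light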
# STAT3 activator – STAT3 signaling activation. 190,000 compounds, 0.91% hits. activation (% of control), % at 5.6 µM. AID 871. U3A cells, IL-6 STAT3-luciferase reporter, luminescence; 100% = signal with IL-6 EC80 alone;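 active = activation above the screen-wide mean of compound activation plus 3 SD, cut at about 130% in these data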;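 note: 0% = background luminescence of wells with medium and substrate only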
#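 Detection: reporter luminescence signal / Assay system: STAT1-lacking human U3A cells, STAT3 luciferase reporter / Incubation: compound pre-incubation 1 h before IL-6, then 6 h stimulation at 37 °C / Control set: IL-6-only high control / Read-out: % activation relative to IL-6 control / Probe or stimulus: Interleukin-6, 33 ng/mL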
# STAT3 inh – STAT3 signaling inhibition | U3A cells, IL-6 STAT3-luciferase reporter, luminescence; host cell line lacks STAT1 | inhibition, % at 5.5 µM | 190,000 compounds, 0.89% hits | AID 862;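 active = inhibition above the mean inhibition across all screened compounds plus 3 SD, cut at about 44% in these data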;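 note: 0% = DMSO only wells and 100% = 100 µM nifuroxazide control wells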
# NF-kB expr up – NF-kB expression increase, human neuronal cells; 190,000 compounds, 1.6% hits; NF-kB reporter expression; hits give high values; fold change at 12.5 µM; AID 1239; in the data active = fold change above about 3.3
# STAT1 inh – STAT1 signaling inhibition. 200,000 compounds, 0.35% hits. AID 920. NIH 3T3 STAT1-luciferase reporter, IFN-gamma, luminescence. inhibition, % at 5.5 µM;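 active = inhibition above a set limit, the mean inhibition across all tested compounds plus 3 SD, cut at about 34% in these data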;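 note: 0% = IFN-gamma with DMSO and 100% = IFN-gamma with 300 µM nifuroxazide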
# APP 5'UTR act – activates APP 5'UTR luciferase reporter; SH-SY5Y APP 5'UTR luciferase reporter, luminescence; zero percent = DMSO vehicle wells; activation, % at 2 µM; 190,000 compounds, 1% hits; AID 1276;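 active = activation above a set limit, based on mean plus 3 SD of controls, cut at about 140% in these data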
# * marks the source's active call; other numbers are inactive results; . = no result given.
SMILES,STAT1 activator,STAT3 activator,STAT3 inh,NF-kB expr up,STAT1 inh,APP 5'UTR act
CCc1nnc(NC(=O)c2ccc(-c3ccc([N+](=O)[O-])cc3Cl)o2)s1,98.2,94.2,10.5,1.13,0.7,-21.1
C=CCn1c(C(C)NC(=O)c2cccc(C)c2)n[nH]c1=S (stereo not given),95.9,98.2,8.9,3.3*,3.5,12.7
COc1cc2cc3c(N)c(C(=O)NCc4ccco4)sc3nc2cc1OC,146.5*,92.5,14.7,0.98,-51.1,28.7
CC1=C(C(=O)N2CCOCC2)C(c2ccc(OC(F)F)cc2)NC(=S)N1c1ccccc1 (stereo not given),98.8,102.7,6.4,1.28,1.6,-12.5
CCSc1nnc(NS(=O)(=O)c2ccc(C)cc2)s1,97.9,100.0,-2.6,0.93,2.4,-13.8
O=CN1CCN(C(=O)c2ccc(-c3nc4ccccc4s3)s2)CC1,129.0*,75.8,30.6,3.8*,-33.3,90.4
CC(=O)Nc1ccc2nc(SCC(=O)Nc3ccc(N4CCOCC4)c(Cl)c3)sc2c1,126.3,101.6,4.6,1.6,-28.7,34.9
Cc1cc2nc(-c3ccc(SCC(=O)NC(C)C)nc3)[nH]c2cc1C,128.3,106.4,1.4,1.87,-29.8,56.5
CC1CCN(c2ccccc2NC(=O)c2ccc(C#N)cc2F)CC1,104.9,92.7,8.9,1.73,-5.2,16.8
COc1ccc(OC)c2sc(N3CCc4ccccc4C3)nc12,100.0,86.1,20.5,1.3,-0.1,4.3
Cc1ccccc1C(=O)N/N=C/c1ccsc1C,132.7*,111.1,-7.7,1.73,-37.0,33.9
O=C(Nc1ccc2nc(C3CC3)n(Cc3ccc(F)cc3)c(=O)c2c1)c1ccco1,112.7,81.2,28.0,0.5,-14.0,22.8
CCC1=NN(C(=O)CCc2ccccc2O)C(O)(C(F)(F)F)C1 (stereo not given),101.5,95.0,6.8,1.13,-1.7,7.2
COc1cc(/C=N/NC(=O)c2ccc(-c3ccccc3)cc2)cc(OC)c1OC,112.5,134.4*,-39.9,0.98,-14.0,-4.7
Cc1cc(NC(=O)CSc2ccc(-c3nc4cc(C)c(C)cc4[nH]3)cn2)no1,120.0,96.2,8.5,1.72,-22.1,24.9
Cc1cccc(-c2noc(-c3cc4ccccc4oc3=O)n2)c1,116.9,108.4,-9.2,3.62*,-19.0,7.0
CCOc1c2ccc(C(=O)NCCc3cccs3)cc2nn1CC,143.9*,103.5,3.2,3.04,-48.6,81.0
CSc1ccc(/C=C/c2ccc3cccc(O)c3n2)cc1,106.1,89.0,15.4,6.17*,-7.1,172.6*
Cc1ccc(-c2cnn(-c3cccc(C(F)(F)F)c3)c2N)cc1,137.6*,100.1,7.6,2.38,-42.0,134.2
CC(C)Cc1cc(C(=O)NCc2cccs2)no1,133.5*,115.2,-19.7,3.09,-39.7,59.8
Cc1cc(Cl)ccc1OCC(=O)NCCCCc1ccccc1,105.8,94.5,5.1,1.12,-6.3,-10.3
Cc1cccc2nc(=S)n(C(=O)c3ccco3)n12,197.3*,133.7*,-32.1,12*,-106.5,145.9*
Cc1ccc(S(=O)(=O)N2CCN(C(=O)c3cc4c(C)nn(-c5ccccc5)c4s3)CC2)cc1,98.5,100.7,-0.7,0.73,4.2,.
CCOC(=O)c1sc(NC(=O)Cc2ccc(C)cc2)nc1C,95.9,93.3,15.3,1.01,3.1,1.3
CCc1ccccc1NC(=S)N(Cc1ccc(C(=O)O)cc1)Cc1ccc(OC)c(OC)c1,109.3,87.7,23.9,1.11,-11.1,-14.0
SMILES,STAT1 activator,STAT3 activator,STAT3 inh,NF-kB expr up,STAT1 inh,APP 5'UTR act
COc1ccc(-c2cc(C(=O)Nc3ccccc3F)on2)cc1,127.2,85.3,24.5,1.75,-28.7,24.5
COc1ccc(-c2csc(C)n2)cc1OC,104.8,97.3,9.9,1.95,-5.2,14.0
Cc1ccc(C(=O)Nc2nc(=O)[nH]s2)cc1,103.0,98.8,9.6,1.25,-3.0,4.2
CCN(CC)C(=O)Oc1ccc2ccccc2c1Br,135.0*,112.1,-11.8,2.37,-39.7,17.9
CCOc1ncccc1C(=O)OCC(=O)N(CC(C)C)C1CCS(=O)(=O)C1 (stereo not given),97.3,105.6,2.2,0.97,3.1,22.6
COc1ccc2oc(C(=O)C3CC3)c(N)c2c1,140.0*,103.0,5.4,2.63,-43.9,83.2
COc1cc(/C=C(\C#N)c2nc3c(s2)CCCC3)ccc1O,120.0,109.4,-4.7,2.74,-21.8,59.8
Cc1ccsc1C1NC(=O)c2c(sc3c2CCCC3)N1 (stereo not given),133.2*,107.6,-2.3,1.8,-34.8,82.5
O=C(CSC(=S)N1CCSCC1)c1ccc(Cl)cc1,129.2*,90.1,19.2,5.15*,-30.7,151.3*
COc1ccc(S(=O)(=O)NC(N)=NCCc2ccccc2)cc1,101.0,105.4,0.3,1.31,-3.2,4.6
Cc1nc(N)sc1-c1csc(Nc2ncccn2)n1,124.9,90.6,13.7,2.48,-27.6,177.3*
COC(=O)c1c(NC(=O)C2CCCCC2C(=O)O)sc2c1CCCCC2 (stereo not given),129.6*,101.0,0.2,1.58,-33.6,-2.2
CCCCCC(=O)NC(=S)Nc1ccc(Cl)cn1,100.8,92.5,11.0,1.63,-0.9,-7.4
Cn1c(Sc2ccccc2Cl)c(C=O)c2ccccc21,99.7,92.8,19.4,1.11,0.3,-2.7
Cc1cccc(N2NC(=O)/C(=C/c3ccc(-c4ccc(Cl)c(C(=O)O)c4)o3)C2=O)c1,89.7,95.1,7.4,3.94*,10.1,9.4
O=C(Nc1ccc(F)cc1)c1ccccc1,120.9,99.6,0.6,1.72,-22.8,45.0
COc1cc(SC)ccc1C(=O)Nc1ccc(Cl)cn1,25.6,18.2,100.4*,1.44,79.9*,148.2*
O=C(Nc1ccccc1)N1CCSCC1,106.6,105.4,-3.3,1.71,-7.2,-2.2
CC(=O)c1ccccc1NC(=O)Cn1c(=O)cnc2ccccc21,90.5,128.1,-33.3,0.86,10.7,4.5
CCCCSc1ccc2nc(-c3ccc(C#N)cc3)cn2c1,130.9*,93.7,12.7,2.25,-34.6,37.0
Cc1ccccc1NC(=O)c1ccc([N+](=O)[O-])o1,100.5,94.5,10.7,3.31*,-2.1,2.2
O=C(Nn1c(SCc2cccc([N+](=O)[O-])c2)nc2ccccc2c1=O)c1ccccc1,149.5*,120.6,-18.2,0.96,-56.0,119.1
O=C(N/N=C1\CCc2ccccc21)c1ccccc1Cl,131.2*,99.0,5.0,2.9,-35.2,101.8
